Experimental data as given in ChEMBL document CHEMBL4814017, “Discovery and optimization of novel 3-benzyl-N-phenyl-1H-pyrazole-5-carboxamides as bifunctional antidiabetic agents stimulating both insulin secretion and glucose uptake” (Eur J Med Chem, 2021).
Active and inactive are the calls of the source. The rule behind the calls is not given here.

How the values were obtained:
[1] = Cytotoxicity against rat INS1 cells assessed as cell viability at 10 uM incubated for 24 hrs by MTT assay relative to untreated control; format: cell-based; settings: read-out: Activity
[2] = Induction of insulin secretion in rat INS-1 cells assessed as glucose stimulation index at 5 uM followed by stimulated with 16.7 mM glucose measured after 1 hrs by ELISA relative to basal insulin level; format: functional, INS1
Procedure, shortened: (§1)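 Rat insulinoma INS-1 cells grown in RPMI 1640 with 11 mM glucose, 10% FBS, HEPES, pyruvate and 2-mercaptoethanol. After 24 h seeding, cells washed in KRB pH 7.4 with 3.3 mM glucose, starved 2 h, given compound for 30 min, then 3.3 mM (basal) or 16.7 mM glucose for 1 h. Insulin measured by rat insulin ELISA at 450 nm. GSI = stimulated/basal insulin. Triplicate, mean ± SD. Gliclazide control.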

[3] = Induction of insulin secretion in rat INS-1 cells assessed as glucose stimulation index at 10 uM followed by stimulated with 16.7 mM glucose measured after 1 hrs by ELISA relative to basal insulin level; format: functional, INS1; procedure, shortened: as §1
INS1 [4] = experiment: Induction of PDX-1 expression in rat INS-1 cells at 2.5 to 10 uM after 24 hrs by Western blot analysis; format: functional, cell-based; settings: dose 2.5-10 µM
Procedure, shortened: (§2)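 INS-1 cells seeded in 6-well plates, grown 24 h, then treated 24 h with 0, 2.5, 5 or 10 µM; vehicle control 0.5% DMSO. Lysed in RIPA with 1 mM PMSF at 4 °C, protein by BCA. Blots probed for p-IRS-2 (Ser731), IRS-2, p-PI3K, PI3K, p-Akt (Ser473), Akt, PPAR-γ, PDX-1 and GAPDH, HRP anti-rabbit secondary, ECL detection, densitometry. Triplicate, n = 3, SD.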

C2C12 [5] = experiment: Activation of PI3K/Akt signalling pathway in mouse C2C12 cells assessed as increase in p-Akt expression upto 50 uM incubated for 16 hrs by Western blot analysis; format: cell-based; settings: filed as activator, dose microM <=50, time 16.0 hrs
Procedure, shortened: (§3)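 C2C12 myoblasts grown in DMEM to 90% confluence and differentiated 4 days in DMEM with 2% horse serum. Myotubes then held 16 h in DMEM with 2% BSA and 10% FBS with 0, 5, 10, 20 or 50 µM compound. Western blot for MG53, IRS-1, p-PI3K, PI3K, p-Akt, Akt and GAPDH.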

C2C12 [6] = experiment: Induction of glucose uptake in mouse C2C12 cells incubated for 16 hrs in absence of insulin by 2-NBDG uptake assay; format: functional, cell-based; settings: dose microM <=50, time 16.0 hrs
Procedure, shortened: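 Differentiated C2C12 myotubes (4 days, DMEM with 2% horse serum) held 16 h in DMEM with 2% BSA and 10% FBS, with or without compound and without insulin, after which basal glucose uptake was measured.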

C2C12 [7] = experiment: Activation of PI3K/Akt signalling pathway in mouse C2C12 cells assessed as increase in p-PI3K expression upto 50 uM incubated for 16 hrs by Western blot analysis; format: cell-based; settings: filed as activator, dose microM <=50, time 16.0 hrs; procedure, shortened: as §3
INS1 [8] = experiment: Induction of PPARgamma expression in rat INS1 cells at 2.5 to 10 uM after 24 hrs by Western blot analysis; format: functional, cell-based; settings: dose 2.5-10 µM; procedure, shortened: as §2
C2C12 [9] = experiment: Upregulation of IRS-1 level in mouse C2C12 cells upto 50 uM after 16 hrs by Western blot analysis; format: functional, cell-based; settings: dose microM <=50, time 16.0 hrs; procedure, shortened: as §3
INS1 [10] = experiment: Activation of PI3K/Akt signalling pathway in rat INS1 cells assessed as increase in p-Akt expression at 2.5 to 10 uM after 24 hrs by Western blot analysis; format: cell-based; settings: filed as activator, dose 2.5-10 µM; procedure, shortened: as §2
INS1 [11] = experiment: Activation of PI3K/Akt signalling pathway in rat INS1 cells assessed as increase in p-IRS2 expression at 2.5 to 10 uM after 24 hrs by Western blot analysis; format: cell-based; settings: filed as activator, dose 2.5-10 µM; procedure, shortened: as §2
[12] = Cytotoxicity against human LX2 cells assessed as reduction in cell viability incubated for 24 hrs by MTT assay; format: cell-based; settings: lx-2, 24 h
3T3-L1 = experiment: Cytotoxicity against mouse 3T3-L1 cells assessed as reduction in cell viability incubated for 24 hrs by MTT assay; format: cell-based; settings: 3t3-l1, 24 h
INS1 [13] = experiment: Activation of PI3K/Akt signalling pathway in rat INS1 cells assessed as increase in p-PI3K expression at 2.5 to 10 uM after 24 hrs by Western blot analysis; format: cell-based; settings: filed as activator, dose 2.5-10 µM; procedure, shortened: as §2
C2C12 [14] = experiment: Downregulation of MG53 level in mouse C2C12 cells after 16 hrs by Western blot analysis; format: functional, cell-based; settings: dose microM <=50, time 16.0 hrs; procedure, shortened: as §3

| SMILES | viability at 24 h, 10 µM [1] | Activity_index [2] | Activity_index [3] | further results |
| --- | --- | --- | --- | --- |
| COc1ccc(NC(=O)c2cc(Cc3ccc(Cl)cc3)nn2C)c(OC)c1 | 96.2% | 1.37 | – | – |
| O=C(Nc1ccc(C(F)(F)F)cc1)c1cc(Cc2ccc(Cl)cc2)n[nH]1 | 102% | – | 1.69 | – |
| COc1ccc(Cc2cc(C(=O)Nc3ccccc3OC)[nH]n2)cc1 | 101% | 1.66 | – | – |
| COc1ccc(Cc2cc(C(=O)Nc3ccc(OC)cc3)[nH]n2)cc1 | 105% | – | 1.66 | – |
| COc1ccc(NC(=O)c2cc(Cc3ccc(Cl)cc3)n[nH]2)c(OC)c1 | 96.3% | 14.9 | – | Activity (INS1 [4]): Active; Activity (C2C12 [5]): Active; Activity (C2C12 [6]): Dose-Dependent Effect; Activity (C2C12 [7]): Active; Activity (INS1 [8]): Active; Activity (C2C12 [9]): Active; Activity (INS1 [10]): Dose-Dependent Effect; Activity (INS1 [11]): Dose-Dependent Effect; Activity [12]: Non-Toxic; Activity (3T3-L1): Non-Toxic; Activity (INS1 [13]): Dose-Dependent Effect; inhibition (C2C12 [14]): Dose-Dependent Effect |
| COc1ccc(Cc2cc(C(=O)Nc3cccc(OC)c3)[nH]n2)cc1 | 102% | 1.55 | – | – |
| COc1ccc(NC(=O)c2cc(C(=O)c3ccc(Cl)cc3)n[nH]2)c(OC)c1 | 100% | 1.49 | – | – |
| COc1ccc(N(C)C(=O)c2cc(Cc3ccc(Cl)cc3)n[nH]2)c(OC)c1 | 93.3% | 1.33 | – | – |
| O=C(Nc1ccc(C(F)(F)F)cc1)c1cc(Cc2ccc(F)cc2)n[nH]1 | 92.8% | – | 2.02 | – |
| COc1ccc(Cc2cc(C(=O)Nc3cccc(OC)c3OC)[nH]n2)cc1 | 98.9% | 1.13 | – | – |
| COc1ccc(Cc2cc(C(=O)Nc3ccc4c(c3)OCO4)[nH]n2)cc1 | 102% | 1.13 | – | – |
| COC(=O)c1ccc(NC(=O)c2cc(Cc3ccc(F)cc3)n[nH]2)cc1 | 102% | – | 1.42 | – |
| O=C(Nc1ccc(F)cc1)c1cc(Cc2ccc(F)cc2)n[nH]1 | 100% | – | 1.86 | – |
| O=C(Nc1ccc(F)cc1)c1cc(Cc2ccc(Cl)cc2)n[nH]1 | 94.9% | – | 6.73 | – |
| O=C(Nc1ccccc1)c1cc(Cc2ccc(F)cc2)n[nH]1 | 100% | – | 2 | – |
| COc1ccc(NC(=O)c2cc(Cc3cccc(Cl)c3)n[nH]2)c(OC)c1 | 97.7% | 1.29 | – | – |
| COc1ccc(Cc2cc(C(=O)Nc3cc(OC)ccc3OC)[nH]n2)cc1 | 100% | 2.35 | – | – |
| COC(=O)c1ccc(NC(=O)c2cc(Cc3ccc(OC)cc3)n[nH]2)cc1 | 99.2% | – | 1.85 | – |
| COc1ccc(Cc2cc(C(=O)Nc3ccc(C(F)(F)F)cc3)[nH]n2)cc1 | 98.4% | – | 2.07 | – |
| COC(=O)c1ccc(NC(=O)c2cc(Cc3ccc(Cl)cc3)n[nH]2)cc1 | 101% | – | 1.48 | – |
| O=C(Nc1ccccc1)c1cc(Cc2ccc(Cl)cc2)n[nH]1 | 109% | – | 5.24 | – |

| SMILES | viability at 24 h, 10 µM [1] | Activity_index [2] | Activity_index [3] | further results |
| --- | --- | --- | --- | --- |
| COc1ccc(Cc2cc(C(=O)Nc3ccc(C(C)(C)C)cc3)[nH]n2)cc1 | 99.4% | – | 1.64 | – |
| COc1ccc(OC)c(NC(=O)c2cc(Cc3ccc(Cl)cc3)n[nH]2)c1 | 97.9% | 3.25 | – | – |
| COc1ccccc1NC(=O)c1cc(Cc2ccc(F)cc2)n[nH]1 | 104% | 3.67 | – | – |
| COc1ccc(NC(=O)c2cc(Cc3ccccc3Cl)n[nH]2)c(OC)c1 | 102% | 2.43 | – | – |
| COc1ccc(NC(=O)c2cc(Cc3ccc(F)cc3)n[nH]2)c(OC)c1 | 99.9% | 1.93 | – | – |
| COc1cccc(NC(=O)c2cc(Cc3ccc(F)cc3)n[nH]2)c1OC | 102% | 1.16 | – | – |
| COc1ccc(NC(=O)c2cc(Cc3ccc(Cl)cc3)n[nH]2)cc1 | 101% | 2.6 | 7.59 | – |
| O=C(Nc1ccc2c(c1)OCO2)c1cc(Cc2ccc(Cl)cc2)n[nH]1 | 101% | 1.29 | – | – |
| COc1ccc(NC(=O)c2cc(Cc3ccc(F)cc3)n[nH]2)cc1 | 95.6% | – | 2.03 | – |
| COc1ccc(Cc2cc(C(=O)Nc3ccc(F)cc3)[nH]n2)cc1 | 105% | – | 2.49 | – |
| COc1cccc(NC(=O)c2cc(Cc3ccc(F)cc3)n[nH]2)c1 | 101% | 7.49 | – | – |
| COc1cccc(NC(=O)c2cc(Cc3ccc(Cl)cc3)n[nH]2)c1OC | 98.8% | 1.85 | – | – |
| O=C(Nc1ccc2c(c1)OCO2)c1cc(Cc2ccc(F)cc2)n[nH]1 | 97.6% | 1.25 | – | – |
| COc1ccccc1NC(=O)c1cc(Cc2ccc(Cl)cc2)n[nH]1 | 98.1% | 1.56 | – | – |
| COc1cccc(NC(=O)c2cc(Cc3ccc(Cl)cc3)n[nH]2)c1 | 96.5% | 1.54 | – | – |
| CC(C)(C)c1ccc(NC(=O)c2cc(Cc3ccc(Cl)cc3)n[nH]2)cc1 | 97.5% | – | 4.89 | – |
| CC(C)(C)c1ccc(NC(=O)c2cc(Cc3ccc(F)cc3)n[nH]2)cc1 | 98.6% | – | 1.96 | – |
| COc1ccc(Cc2cc(C(=O)Nc3ccccc3)[nH]n2)cc1 | 105% | – | 4.4 | – |
| COc1ccc(OC)c(NC(=O)c2cc(Cc3ccc(F)cc3)n[nH]2)c1 | 104% | 1.52 | – | – |
| Cc1ccc(S(=O)(=O)NC(=O)NN2CC3CCCC3C2)cc1 (stereo not drawn) [GLICLAZIDE] | 98.7% | 4.22 | 5.86 | – |
| COc1ccc(Cc2cc(C(=O)Nc3ccc(OC)cc3OC)[nH]n2)cc1 | 101% | 1.58 | – | – |
